In series [1] the test system is Rattus norvegicus. Nature of the series: Antihypertensive activity in spontaneously hypertensive rat assessed as reduction in diastolic arterial pressure at 40 mg/kg, po at 6 hrs. In kind it is functional, organism-based. Details: dose 40 mg/kg. Conditions: Artery. In outline:
(§1)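 Spontaneously hypertensive rats received a single oral dose of 40 or 80 mg/kg. Systolic, diastolic and mean arterial pressure were recorded from 0 to 24 h after dosing, with heart rate monitored in parallel. Data are given as mean ± SEM (n = 8), and significance was tested against the respective control (p < 0.05, p < 0.01).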

Series [2] relates to Rattus norvegicus. Nature of the series: Antihypertensive activity in spontaneously hypertensive rat assessed as reduction in systolic arterial pressure at 40 mg/kg, po measured up to 24 hrs. In kind it is functional, organism-based. Details: dose 40 mg/kg. Conditions: Artery. In outline: as §1
The test system of series [3] is Rattus norvegicus. Nature of the series: Antihypertensive activity in spontaneously hypertensive rat assessed as reduction in mean arterial pressure at 80 mg/kg, po up to 24 hrs. Also on record: dose 80 mg/kg. Conditions: Artery. The format is functional, organism-based. The gist of the method:
as §1

For series [4], the system named is Rattus norvegicus. Nature of the series: Toxicity in spontaneously hypertensive rat assessed as change in basal heart rate at 50 mg/kg, po measured up to 24 hrs. In kind it is organism-based. Details: dose 50 mg/kg, route oral. Conditions: in vivo.
In series [5] the test system is Rattus norvegicus. Nature of the series: Antihypertensive activity in spontaneously hypertensive rat assessed as reduction in systolic arterial pressure at 80 mg/kg, po measured up to 24 hrs. In kind it is functional, organism-based. Also on record: dose 80 mg/kg. Conditions: Artery. The gist of the method:
as §1

Series [6] concerns Rattus norvegicus. Nature of the series: Antihypertensive activity in spontaneously hypertensive rat assessed as reduction in diastolic arterial pressure at 80 mg/kg, po at 6 hrs. The format is functional, Artery. Details: scale not given: the % may be the effect or the level left. In outline: as §1
Series [7] concerns Rattus norvegicus. Nature of the series: Antihypertensive activity in spontaneously hypertensive rat assessed as reduction in diastolic arterial pressure at 80 mg/kg, po up to 24 hrs. In kind it is functional, organism-based. Details: dose 80 mg/kg. Conditions: Artery. The gist of the method:
as §1

Activity calls are given as the source filed them. No cut-off for these calls is given here.

Regarding `C[C@H](CS)C(=O)N1CCC[C@H]1C(=O)O`, the result in the series with Rattus norvegicus [1] and with Rattus norvegicus [2] was Active.
On to `C[C@H]1OCc2c(ccc(O)c2O)C1=O`, for which the outcome with Rattus norvegicus [3], in the series with Rattus norvegicus [5] and in the series with Rattus norvegicus [7] was Active. The figures for the Activity entry in the series on Rattus norvegicus [4] and in the series with Rattus norvegicus [6] were “Non-toxic” and 30%, respectively.
On to `CC1OCc2c(ccc(O)c2O)C1=O` (racemic), for which the result in the series with Rattus norvegicus [3], in the series on Rattus norvegicus [5] and with Rattus norvegicus [7] was Active. In the series with Rattus norvegicus [4], the Activity result is given as “Non-toxic”.
For the compound `C[C@@H]1OCc2c(ccc(O)c2O)C1=O`, the result with Rattus norvegicus [3], in the series on Rattus norvegicus [5] and in the series on Rattus norvegicus [7] was Active. In addition, in the series with Rattus norvegicus [4], the Activity entry was “Non-toxic”.

(Values after ChEMBL document CHEMBL2169763, “Chiral separation, configurational identification and antihypertensive evaluation of (±)-7,8-dihydroxy-3-methyl-isochromanone-4” (Bioorg Med Chem Lett, 2012).)
